Measurements reported in ChEMBL document CHEMBL4513216, “Probing the Open Global Health Chemical Diversity Library for Multistage-Active Starting Points for Next-Generation Antimalarials” (ACS Infect Dis, 2020).

Test: Toxicity liver stage against HepG2, at 10uM
Assay type: cell-based
Set-up: test concentration 10 uM, cell line HepG2-A16-CD81EGFP
Settings: human, HepG2-A16-CD81EGFP cells; read-out: INHIBITION
Summary of the method: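 Uninfected HepG2-A16-CD81EGFP cells, 3 × 10^3 per well, 1536-well, plated on prespotted compound at 10 μM final, parasite-free screening media added to match infected plates; puromycin 10 μM positive, DMSO 0.5% negative; run in parallel with 48 h PbLuc assay at 37 °C, 5% CO2; viability by CellTiter-Glo luminescence, normalized to controls.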

Row | Compound | cytotoxicity at 10 µM
1 | COc1ccc(Nc2c[nH]c(=O)[nH]c2=O)cc1 | 14.2%
2 | COCCN1CCc2ccccc2NCCC1=O | -2.51%
3 | O=C(Cc1csc(-c2ccccc2Cl)n1)NCc1cccc(C(=O)O)c1 | -3.67%
4 | Cc1cc(C)n(CCN2CCN(C(=O)c3cc4ccccc4o3)CC2)n1 | -3.97%
5 | CN(C)CCN1CCN(C)C2(CCN(c3nccs3)CC2)C1=O | -1.92%
6 | Cc1nnc([C@H]2C[C@H]3OCC[C@H]3N(S(=O)(=O)CC(C)C)C2)o1 | -5.27%
7 | O=C(C1CC=CC1)N1CC[C@@H]2O[C@@H](COCC3CCOCC3)CC[C@@H]21 | 5.51%
8 | COc1cc(-c2n[nH]c(CO)n2)cc(OC)c1OC | -4.91%
9 | Cc1noc(C)c1C(=O)N[C@@H]1CCC[C@@H](Oc2ccccc2)[C@@H]1O | 4.72%
10 | CN(CCc1ccccc1)Cc1c(C2CCOCC2)[nH]c2ncccc12 | 4.21%
11 | CCCC(=O)N1CCCC(C(=O)c2cnn(-c3ccc(F)cc3)c2N)C1 (stereo not drawn) | 4.67%
12 | O=C(O)CCCC(=O)NCC1(O)CCN(c2ccnc3cccnc23)C1 (stereo not drawn) | 5.09%
13 | CC(C)(C)NC(=O)C1(Cc2ccccc2-c2ccncc2)CCOCC1 | -6.99%
14 | COCC(=O)N1CCC(c2csc(NC(C)=O)n2)CC1 | -28.6%
15 | CC(=O)N1CCC(Cc2cnc(-n3ccnc3)cn2)CC1 | -38.8%
16 | Cc1nc(Nc2nnc(C)s2)cc(C2CCCN2c2ccncc2)n1 (stereo not drawn) | -9.99%
17 | COCCC(=O)N1CCCC1c1nccc(C)n1 (stereo not drawn) | -19.2%
18 | C=Cn1ncc(CN2CCc3nc(-c4ccncc4)nc(O)c3C2)c1C | -4.45%
19 | CCCc1cc(C(=O)NC(c2ccccc2)c2n[nH]c(C)n2)[nH]n1 (stereo not drawn) | 2.99%
20 | O=C(NCc1ccnc(OCC(F)(F)F)c1)NCC1CCOC1 (stereo not drawn) | -3.22%
21 | O=C(c1cc[nH]n1)N1CCN(C(c2ccccc2)C(F)(F)F)CC1 (stereo not drawn) | -6.36%

Row | Compound | cytotoxicity at 10 µM
22 | C(=C\c1ccccc1)/CNCC1CCc2nncn2C1 (stereo not drawn) | 16.8%
23 | CN1CCN(C)C(CNC(=O)N(C)Cc2ccccc2Cl)C1 (stereo not drawn) | 0.339%
24 | Cc1ccc(CNC(=O)c2ccc(=O)n(C)n2)c(OCC2CC2)c1 | -5.92%
25 | COc1ccc(CN(C)C(=O)CN2CC(n3cc(C)cn3)C2)cc1F | 1.59%
26 | O=C(OCCNc1ncccn1)c1ccc(Br)s1 | -2.64%
27 | Cc1ccc(C(C)(O)CNC(=O)CCn2ccnc2C(C)C)o1 (stereo not drawn) | 8.53%
28 | O=C(c1ccoc1)N(Cc1cccnc1)C1CC1 | -13.2%
29 | Cc1ccc(C(=O)NCc2cccnc2-n2cncn2)cc1S(C)(=O)=O | 4.5%
30 | Cc1cnn(CC2CCCN2C(=O)CCc2c(C)noc2C)c1 (stereo not drawn) | -5.81%
31 | Cc1noc(C(C)N2CCN(CCC(=O)N3CCOCC3)CC2)n1 (stereo not drawn) | -0.0308%
32 | COCCOCCNC(=O)C(C)Oc1ccccc1C(F)(F)F (stereo not drawn) | 0.295%
33 | CC(NCCN1CCN(C(=O)C2CCCC2)CC1)c1cnn(C)c1 (stereo not drawn) | -4.59%
34 | Cc1ccc(CN(C(=O)C(C)S(C)(=O)=O)C2CC2)cc1C (stereo not drawn) | 3.28%
35 | COc1cccc2c1N(Cc1noc(C3CC3)n1)CCC2 | -5.59%
36 | CC1CCC(NC(=O)NCC(C)(C)CCS(C)(=O)=O)CC1 (stereo not drawn) | 9.61%
37 | COc1c(C)cnc(CN2CCCC(c3noc(C4CC4)n3)C2)c1C (stereo not drawn) | -1.62%
38 | Cc1ccc(S(=O)(=O)N(CC2CCOC2)C2CC2)cc1N(C)C (stereo not drawn) | -9.77%
39 | COc1c(C(=O)N2CCC(COCc3ccccc3)C2)c(C)nn1C (stereo not drawn) | 7.39%
40 | CCCc1nnc(NC(=O)N2CCCC(NC(C)=O)C2)s1 (stereo not drawn) | 5.41%
41 | CSCCC(C)NC(=O)CCN1C(=O)CCc2cc(F)ccc21 (stereo not drawn) | 6.79%
42 | CC(=O)c1ccc(CNC(=O)c2c(C)cc(C)cc2C)nc1C | 9.31%

Row | Compound | cytotoxicity at 10 µM
43 | Cc1ccc(CNC(=O)N2CCCCC2CCNS(C)(=O)=O)cc1 (stereo not drawn) | -0.524%
44 | Cc1nn(C)c(C)c1C(=O)N1CCOCC1CC(=O)c1ccco1 (stereo not drawn) | -11.4%
45 | COc1cc(-c2cc(N)ncn2)cc(OC)c1OC | -5.11%
46 | O=C1CCCN1C1CCN(S(=O)(=O)CCOc2ccc(F)cc2)CC1 | 5.94%
47 | CC(C)Nc1cc(N2CCCC3(CN(C)C(=O)O3)C2)ncn1 (stereo not drawn) | -53%
48 | O=C1COc2ccccc2N1CCCn1cnnn1 | 6.05%
49 | CC(c1ccco1)N(C)Cc1cccc(C(=O)Nc2nccn2C)c1 (stereo not drawn) | -7.33%
50 | Cc1cccc(C(C(=O)NCCc2nc(C)cc(=O)[nH]2)N(C)C)c1 (stereo not drawn) | -6.24%
51 | CC(C)c1nc(CN(C)C(=O)[C@H](N)Cc2ccc(Cl)cc2)cs1 | -154%
52 | Cc1ccc(C(N)=O)c(N2Cc3cnc(C(C)(C)C)nc3C2)n1 | 8.05%
53 | Cc1cc(C)c2nc(CNC3CCCNC3=O)cc(O)c2c1 (stereo not drawn) | 5.84%
54 | C[C@@H]1CN(c2ccc(Cl)cn2)CC[C@@]1(O)C1CCOCC1 | -2.54%
55 | O=C(Nc1cnc2n1CCCC2)c1cccc(-n2cnnc2)c1 | -4.34%
56 | Cc1cc(C)nc(N2CCCC(c3nccn3CCCN(C)C)C2)c1 (stereo not drawn) | -7.97%
57 | COc1cccc(C(C(=O)O)N2CCSCC2)c1F (stereo not drawn) | -12.9%
58 | CCCC1(CO)CCCN(C(=O)CN2CCN(CC)CC2)C1 (stereo not drawn) | 0.854%
59 | Cc1noc(-c2ccc(N3CCN(Cc4ncccc4C)CC3)nc2)n1 | -3.35%
60 | O=C(c1ccc(C2CCCN2C(=O)c2ccoc2)s1)N1CCOCC1 (stereo not drawn) | -156%
61 | Cc1nn(C)c(C)c1C1CCCN1C(=O)c1ccc(N(C)C)nc1 (stereo not drawn) | -7.19%
62 | CS(=O)(=O)N1CCN(C(=O)CCn2cccn2)CC1 | -8.39%
63 | CC(=O)N1CCN(C(=O)c2csc(-c3ccc(C)cc3C)n2)CC1 | -18.8%

Row | Compound | cytotoxicity at 10 µM
64 | Cc1csc(N2CCCN(C(=O)C(C)n3cncn3)CC2)n1 (stereo not drawn) | -3.6%
65 | O=C(Nc1nccs1)NC1CCN(Cc2ccccn2)CC1 | -5.72%
66 | c1coc(-c2noc(CN3CCCCC3Cn3cncn3)n2)c1 (stereo not drawn) | -0.915%
67 | Cc1cnn(CC2CCCCN2CCS(C)(=O)=O)c1 (stereo not drawn) | -13.7%
68 | Cc1nc(C)n(CC2CCCN2Cc2nc(C)c3ccccc3n2)n1 (stereo not drawn) | -12.4%
69 | Cc1cnn(CC2CCCN2C(=O)Cc2ccc(C)nc2)c1 (stereo not drawn) | -1.64%
70 | Cc1cc(C)n(C2CN(CC(=O)NC(C3CC3)C3CC3)C2)n1 | -9.8%
71 | O=C1NCCN1C1CCN(Cc2nc(-c3ccoc3)no2)CC1 | -9.06%
72 | O=C(NCCN1CCCc2ccccc21)c1scnc1Cl | -3.41%
73 | CN(C)c1cc(C(=O)N2CCN(S(C)(=O)=O)CC2)ccn1 | -4.46%
74 | CC(C)=CCN1CCOC(Cn2nc(C)cc2C)C1 (stereo not drawn) | -9.93%
75 | Cc1cccc2c1OCCC2NCc1c(C)nn(C)c1N(C)C (stereo not drawn) | -5.72%
76 | O=C(NCC(=O)N1CCCCC1)c1ccoc1 | -6.07%
77 | CC(C)c1cc(NC(=O)CN2CCC(N3CCNC3=O)CC2)on1 | -10.7%
78 | CN(C)c1ncc(-c2cccc(C(N)=O)c2)c(C2CNCCO2)n1 (stereo not drawn) | -2.77%
79 | Cc1nc(C2CCNC2)nc2c1CCC(=O)N2C (stereo not drawn) | 3.77%
80 | Cn1nnc2c1CCN(Cc1ccncc1)C2COCc1ccccc1 (stereo not drawn) | -134%
81 | CN(C)c1cc(NCc2cnc3n2CCN(CC2CC2)CC3)ncn1 | -2.57%
82 | O=C(c1cnc2n1CCN(Cc1ccccc1)C2)N1CCCC1 | -73.9%
83 | Cc1ccc(N2CCCC3(COCCN(c4ccccn4)C3)C2)nn1 (stereo not drawn) | -119%
